Laboratory results: ChEMBL document CHEMBL1121817, “Synthesis and pharmacological properties of 1,2,3,4,5,6-hexahydro-1,6-methano-2-benzazocines” (J Med Chem, 1981)
Where “and” joins values, the source holds several entries; their conditions need not be identical. Identical values can stand only once. Calls of active or inactive are those of the source. No cut-off for these calls is given here.

Key:
Mus musculus [1] = species: Mus musculus; experiment: Analgesic potency was determined by the Eddy hotplate method on mice; format: functional
[2] = Analgesic potency was determined by the Eddy hotplate method on mice expressed as lethal dose; format: ADME, organism-based; details: mouse, in vivo
Method in brief: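 Toxicity was tested in mice in the same series, using aqueous solutions of the hydrochloride, hydrobromide or oxalate salt, and LD50 is reported in mg/kg. When material was scarce, deaths out of ten mice given a single 50 mg/kg dose were recorded instead.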

Mus musculus [3] = species: Mus musculus; experiment: Analgesic potency was determined by the Eddy hotplate method on mice expressed as effective dose; IA=Inactive; format: functional, organism-based
Method in brief: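 Mice, Eddy hot-plate analgesia. Test compounds given as aqueous solutions of their hydrochloride, hydrobromide or oxalate salts. ED50 reported in mg/kg and μmol/kg, some with a range in parentheses. Where full activity could not be reached without toxicity, an approximate value is cited. Lethality was scored as LD50 in mg/kg or as deaths per ten mice at 50 mg/kg.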

Mus musculus [4] = species: Mus musculus; experiment: Analgesic potency was determined by the Eddy hotplate method on mice expressed as effective dose; format: functional
Method in brief: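 Mouse Eddy hot-plate test. Compounds were given as aqueous solutions of the hydrochloride, hydrobromide or oxalate salt. ED50 is reported in mg/kg and μmol/kg, with a range in parentheses for some entries.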

SMILES	ED50 (Mus musculus [1])	LD50 [2]	other results
Br.CN1CCCC2CC1c1ccccc12 (stereo unspecified)	45 mg/kg and 168 µmol/kg	–	–
COc1ccc2c(c1)C1CCCN(CC=C(C)C)C2C1.O=C(O)C(=O)O (stereo unspecified)	–	300 mg/kg	ED50 (Mus musculus [3]): inactive
O=C(O)C(=O)O.c1ccc2c(c1)C1CCCNC2C1 (stereo unspecified)	–	225 mg/kg	–
CCCN1CCCC2CC1c1ccccc12.O=C(O)C(=O)O (stereo unspecified)	–	110 mg/kg	–
C=CCN1CCCC2CC1c1ccccc12.Cl (stereo unspecified)	28 mg/kg and 112 µmol/kg	110 mg/kg	–
Cl.c1ccc2c(c1)C1CCCNC2C1 (stereo unspecified)	12 mg/kg and 57 µmol/kg	225 mg/kg	–
CC(C)=CCN1CCCC2CC1c1ccccc12.Cl (stereo unspecified)	48 mg/kg and 173 µmol/kg	65 mg/kg	–
CCCN1CCCC2CC1c1ccccc12.Cl (stereo unspecified)	28 mg/kg and 112 µmol/kg	75 mg/kg	–
O=C(O)C(=O)O.c1ccc(CCN2CCCC3CC2c2ccccc23)cc1 (stereo unspecified)	–	225 mg/kg	–
COc1ccc2c(c1)C1CCCNC2C1.O=C(O)C(=O)O (stereo unspecified)	–	–	ED50 (Mus musculus [4]): 64 mg/kg and 218 µmol/kg
Br.Oc1ccc2c(c1)C1CCCN(CCc3ccccc3)C2C1 (stereo unspecified)	–	–	ED50 (Mus musculus [4]): 14 mg/kg and 37 µmol/kg
COc1ccc2c(c1)C1CCCN(CCc3ccccc3)C2C1 (stereo unspecified)	–	–	ED50 (Mus musculus [3]): inactive
CN1CCCC2CC1c1ccc(O)cc12 (stereo unspecified)	–	–	ED50 (Mus musculus [3]): inactive
COc1ccc2c(c1)C1CCCN(C)C2C1.O=C(O)C(=O)O (stereo unspecified)	–	157 mg/kg	ED50 (Mus musculus [4]): 16 mg/kg and 52 µmol/kg
Br.CCCN1CCCC2CC1c1ccc(O)cc12 (stereo unspecified)	–	–	ED50 (Mus musculus [4]): 32 mg/kg and 103 µmol/kg
C=CCN1CCCC2CC1c1ccccc12.O=C(O)C(=O)O (stereo unspecified)	–	150 mg/kg	–
COc1ccc2c3c1O[C@H]1[C@@H](O)C=C[C@H]4[C@@H](C2)N(C)CC[C@@]341.COc1ccc2c3c1O[C@H]1[C@@H](O)C=C[C@H]4[C@@H](C2)N(C)CC[C@@]341.O.O=P(O)(O)O.O=P(O)(O)O [CODEINE PHOSPHATE]	6.8 mg/kg and 17 µmol/kg	–	–
Cl.c1ccc(CCN2CCCC3CC2c2ccccc23)cc1 (stereo unspecified)	86 mg/kg and 246 µmol/kg	225 mg/kg	–
CC(C)=CCN1CCCC2CC1c1ccccc12.O=C(O)C(=O)O (stereo unspecified)	–	130 mg/kg	–
